Laboratory results from ChEMBL document CHEMBL1140949, “Synthesis and evaluation of vancomycin aglycon analogues that bear modifications in the N-terminal D-leucyl amino acid” (2009).
Converted amounts (≈) assume the structure as drawn.

Tests used:
Staphylococcus aureus = experiment: Antimicrobial activity against vancomycin-sensitive Staphylococcus aureus ATCC 25923 after 24 hrs by microtiter plate based antimicrobial assay; assay type: functional; settings: ATCC 25923, 24 h
Method in brief: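 Microtiter plate broth assay against vancomycin-sensitive S. aureus ATCC 25923. Unstable hydrazine-bearing analogues were tested within one day of freeing the hydrazine. They were used as crude deprotected material without reverse-phase HPLC purification, because purification caused decomposition.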

Enterococcus faecalis = experiment: Antimicrobial activity against vancomycin-resistant Enterococcus faecalis BM4166 after 24 hrs by microtiter plate based antimicrobial assay; assay type: functional
Method in brief: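 VanA-type vancomycin-resistant E. faecalis BM4166, with inducible resistance that switches cell-wall precursors from D-Ala-D-Ala to D-Ala-D-Lac on glycopeptide exposure. MIC measured in a microtiter plate format. Unstable hydrazine analogues were assayed within one day of deprotection, as crude material without HPLC purification.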

Row | SMILES | MIC (Staphylococcus aureus) [µg/mL] | MIC (Enterococcus faecalis) [µg/mL]
1 | CN[C@H](Cc1cccc(NC(=N)N)c1)C(=O)N[C@H]1C(=O)N[C@@H](CC(N)=O)C(=O)N[C@H]2C(=O)N[C@H]3C(=O)N[C@H](C(=O)N[C@H](C(=O)O)c4cc(O)cc(O)c4-c4cc3ccc4O)[C@H](O)c3ccc(c(Cl)c3)Oc3cc2cc(c3O)Oc2ccc(cc2Cl)[C@H]1O.O=C(O)C(F)(F)F | 10 | 320
2 | CN[C@H](Cc1cccc(NN)c1)C(=O)N[C@H]1C(=O)N[C@@H](CC(N)=O)C(=O)N[C@H]2C(=O)N[C@H]3C(=O)N[C@H](C(=O)N[C@H](C(=O)O)c4cc(O)cc(O)c4-c4cc3ccc4O)[C@H](O)c3ccc(c(Cl)c3)Oc3cc2cc(c3O)Oc2ccc(cc2Cl)[C@H]1O.O=C(O)C(F)(F)F | 10 | 320
3 | CN[C@H](Cc1cccc(N)c1)C(=O)N[C@H]1C(=O)N[C@@H](CC(N)=O)C(=O)N[C@H]2C(=O)N[C@H]3C(=O)N[C@H](C(=O)N[C@H](C(=O)O)c4cc(O)cc(O)c4-c4cc3ccc4O)[C@H](O)c3ccc(c(Cl)c3)Oc3cc2cc(c3O)Oc2ccc(cc2Cl)[C@H]1O.O=C(O)C(F)(F)F | 20 | 320
4 | CN[C@H](Cc1cccc(CN)c1)C(=O)N[C@H]1C(=O)N[C@@H](CC(N)=O)C(=O)N[C@H]2C(=O)N[C@H]3C(=O)N[C@H](C(=O)N[C@H](C(=O)O)c4cc(O)cc(O)c4-c4cc3ccc4O)[C@H](O)c3ccc(c(Cl)c3)Oc3cc2cc(c3O)Oc2ccc(cc2Cl)[C@H]1O.O=C(O)C(F)(F)F | > 10 | 640
5 | CN[C@H](COC(C)(C)C)C(=O)N[C@H]1C(=O)N[C@@H](CC(N)=O)C(=O)N[C@H]2C(=O)N[C@H]3C(=O)N[C@H](C(=O)N[C@H](C(=O)O)c4cc(O)cc(O)c4-c4cc3ccc4O)[C@H](O)c3ccc(c(Cl)c3)Oc3cc2cc(c3O)Oc2ccc(cc2Cl)[C@H]1O.O=C(O)C(F)(F)F | 20 | 320
6 | CN[C@@H](C(=O)N[C@H]1C(=O)N[C@@H](CC(N)=O)C(=O)N[C@H]2C(=O)N[C@H]3C(=O)N[C@H](C(=O)N[C@H](C(=O)O)c4cc(O)cc(O)c4-c4cc3ccc4O)[C@H](O)c3ccc(c(Cl)c3)Oc3cc2cc(c3O)Oc2ccc(cc2Cl)[C@H]1O)[C@H](C)O.O=C(O)C(F)(F)F | 40 | 800
7 | CN[C@H](CO)C(=O)N[C@H]1C(=O)N[C@@H](CC(N)=O)C(=O)N[C@H]2C(=O)N[C@H]3C(=O)N[C@H](C(=O)N[C@H](C(=O)O)c4cc(O)cc(O)c4-c4cc3ccc4O)[C@H](O)c3ccc(c(Cl)c3)Oc3cc2cc(c3O)Oc2ccc(cc2Cl)[C@H]1O.O=C(O)C(F)(F)F | 40 | 800
8 | CCNC(=O)Nc1cccc(C[C@@H](NC)C(=O)N[C@H]2C(=O)N[C@@H](CC(N)=O)C(=O)N[C@H]3C(=O)N[C@H]4C(=O)N[C@H](C(=O)N[C@H](C(=O)O)c5cc(O)cc(O)c5-c5cc4ccc5O)[C@H](O)c4ccc(c(Cl)c4)Oc4cc3cc(c4O)Oc3ccc(cc3Cl)[C@H]2O)c1.O=C(O)C(F)(F)F | 31 | 640
9 | CN[C@H](Cc1cccc(CNN)c1)C(=O)N[C@H]1C(=O)N[C@@H](CC(N)=O)C(=O)N[C@H]2C(=O)N[C@H]3C(=O)N[C@H](C(=O)N[C@H](C(=O)O)c4cc(O)cc(O)c4-c4cc3ccc4O)[C@H](O)c3ccc(c(Cl)c3)Oc3cc2cc(c3O)Oc2ccc(cc2Cl)[C@H]1O.O=C(O)C(F)(F)F | 1.25 | 170
10 | CN[C@H](CCNN)C(=O)N[C@H]1C(=O)N[C@@H](CC(N)=O)C(=O)N[C@H]2C(=O)N[C@H]3C(=O)N[C@H](C(=O)N[C@H](C(=O)O)c4cc(O)cc(O)c4-c4cc3ccc4O)[C@H](O)c3ccc(c(Cl)c3)Oc3cc2cc(c3O)Oc2ccc(cc2Cl)[C@H]1O.O=C(O)C(F)(F)F | 10 | > 400
11 | CN[C@H](CC(C)C)C(=O)N[C@H]1C(=O)N[C@@H](CC(N)=O)C(=O)N[C@H]2C(=O)N[C@H]3C(=O)N[C@H](C(=O)N[C@H](C(=O)O)c4cc(O)cc(O)c4-c4cc3ccc4O)[C@H](O)c3ccc(c(Cl)c3)Oc3cc2cc(c3O)Oc2ccc(cc2Cl)[C@H]1O [VANCOMYCIN AGLYCON] | 0.625 (≈ 0.546 µM) | 640 (≈ 559 µM)
12 | CN[C@H](CC(C)C)C(=O)N[C@H]1C(=O)N[C@@H](CC(N)=O)C(=O)N[C@H]2C(=O)N[C@H]3C(=O)N[C@H](C(=O)N[C@H](C(=O)O)c4cc(O)cc(O)c4-c4cc3ccc4O)[C@H](O)c3ccc(c(Cl)c3)Oc3cc2cc(c3O[C@@H]2O[C@H](CO)[C@@H](O)[C@H](O)[C@H]2O[C@H]2C[C@](C)(N)[C@H](O)[C@H](C)O2)Oc2ccc(cc2Cl)[C@H]1O [VANCOMYCIN] | 1.25 (≈ 0.863 µM) | 2000 (≈ 1380 µM)
